Experimental data from ChEMBL document CHEMBL1139184, “Identification of a series of tetrahydroisoquinoline derivatives as potential therapeutic agents for breast cancer” (2007).
Active and inactive are the calls of the source. The calls are words filed in the database; no cut-off is given here.

Legend:
[1] = molecular target: T1, Estrogen receptor (Homo sapiens) (UniProt P03372); test: Displacement of ES2 ligand from human recombinant ERalpha relative to tamoxifen
T1 sequence (whole entry): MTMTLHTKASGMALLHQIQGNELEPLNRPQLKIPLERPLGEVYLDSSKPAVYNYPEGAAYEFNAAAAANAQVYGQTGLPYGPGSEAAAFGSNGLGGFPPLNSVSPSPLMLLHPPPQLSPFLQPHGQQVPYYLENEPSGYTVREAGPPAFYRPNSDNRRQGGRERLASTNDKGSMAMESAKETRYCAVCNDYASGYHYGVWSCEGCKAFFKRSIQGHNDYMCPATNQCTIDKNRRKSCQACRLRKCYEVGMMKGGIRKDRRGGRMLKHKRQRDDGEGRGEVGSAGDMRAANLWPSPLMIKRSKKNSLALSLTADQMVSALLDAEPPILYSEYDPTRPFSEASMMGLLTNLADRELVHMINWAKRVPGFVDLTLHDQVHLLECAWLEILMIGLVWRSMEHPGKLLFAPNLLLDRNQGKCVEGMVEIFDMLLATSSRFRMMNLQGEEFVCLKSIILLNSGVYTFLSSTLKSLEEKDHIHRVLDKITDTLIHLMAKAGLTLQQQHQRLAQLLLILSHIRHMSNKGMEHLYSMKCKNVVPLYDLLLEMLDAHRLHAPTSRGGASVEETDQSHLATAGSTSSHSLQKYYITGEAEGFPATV
In short: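 Fluorescence polarization competition assay. Recombinant hERa (7 nM) was preincubated with fluorescent estrogenic probe ES2 (1 nM) in screening buffer, then combined with serial DMSO dilutions of test molecule. After 1 h at room temperature, polarization was read (ex 495 nm, em 535 nm).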

MCF7 [2] = test: Enhancement of growth of estrogen receptor positive MCF7 cells at 5 uM after 48 hrs by MTT assay relative to DMSO; format: functional, cell-based; settings: Homo sapiens
In short: (§1)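 Cells were seeded, left to attach for 24 h, then switched to phenol red-free DMEM with 5% charcoal-stripped FBS. After a further 24 h, compound was added at 5 µM in DMSO (final DMSO ≤0.1%) and incubated 48 h. Viability was read as absorbance at 570 nm by MTT-type kit and expressed relative to DMSO, mean of three determinations.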

[3] = molecular target: T1, Estrogen receptor (Homo sapiens); test: Agonist activity at human ERalpha in T47D cells assessed as enhancement of AP1-driven transactivation at 5 uM by luciferase reporter assay relative to DMSO; format: functional, cell-based
In short: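 T47D cells grown in RPMI 1640 + 10% FBS, plated in triplicate at 3 × 10⁵ cells/well in phenol red-free RPMI + 10% charcoal-stripped FBS. After 24 h, transfected with pCMV-hERa, AP1-Luc reporter and pCMV-β (β-gal normalisation). Compound at 5 µM or DMSO for 24 h. Luciferase read and normalised to β-gal. Result expressed as RLA of compound/RLA of DMSO.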

[4] = molecular target: T2, Progesterone receptor (Homo sapiens) (UniProt P06401); test: Antagonist activity at human PR in T47D cells assessed as MMTV-driven transactivation at 5 uM by luciferase reporter assay relative to progesterone; format: functional, cell-based; set-up: scale not given: the % may be the effect or the level left
T2 sequence (whole entry): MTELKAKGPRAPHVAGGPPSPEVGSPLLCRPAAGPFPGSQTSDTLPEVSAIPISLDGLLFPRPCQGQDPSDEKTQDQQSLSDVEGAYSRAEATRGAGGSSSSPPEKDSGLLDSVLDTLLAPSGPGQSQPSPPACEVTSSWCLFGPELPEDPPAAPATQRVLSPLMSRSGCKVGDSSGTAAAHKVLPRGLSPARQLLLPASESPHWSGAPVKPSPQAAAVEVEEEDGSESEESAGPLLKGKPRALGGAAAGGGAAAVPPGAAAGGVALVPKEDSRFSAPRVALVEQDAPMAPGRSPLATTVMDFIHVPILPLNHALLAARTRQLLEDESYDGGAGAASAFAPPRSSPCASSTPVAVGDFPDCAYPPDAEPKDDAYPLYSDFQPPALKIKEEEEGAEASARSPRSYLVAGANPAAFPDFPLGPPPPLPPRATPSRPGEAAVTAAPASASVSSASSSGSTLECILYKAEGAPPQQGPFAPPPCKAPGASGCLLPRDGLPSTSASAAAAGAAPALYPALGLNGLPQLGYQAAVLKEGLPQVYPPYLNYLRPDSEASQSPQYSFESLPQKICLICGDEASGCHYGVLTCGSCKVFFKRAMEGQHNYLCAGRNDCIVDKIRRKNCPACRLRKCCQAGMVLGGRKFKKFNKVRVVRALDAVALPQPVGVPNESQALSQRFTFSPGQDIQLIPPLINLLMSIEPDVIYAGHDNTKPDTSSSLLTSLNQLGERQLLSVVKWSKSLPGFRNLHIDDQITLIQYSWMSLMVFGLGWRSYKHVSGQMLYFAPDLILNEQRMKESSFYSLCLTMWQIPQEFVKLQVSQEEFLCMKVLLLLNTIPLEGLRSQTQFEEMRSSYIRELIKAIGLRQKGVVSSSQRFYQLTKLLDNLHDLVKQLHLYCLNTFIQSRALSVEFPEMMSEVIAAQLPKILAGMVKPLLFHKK
In short: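 T47D cells in phenol red-free RPMI + 10% charcoal-stripped FBS, 3 × 10⁵ cells/well in triplicate. After 24 h, transfected with pCMV-hPR, pMMTV-Luc reporter and pCMV-β normaliser. Treated for 24 h in the presence of 1 nM progesterone. MMTV-driven luciferase measured on lysate and normalised to β-galactosidase luminescence.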

[5] = molecular target: T1, Estrogen receptor (Homo sapiens); test: Agonist activity at human recombinant ERalpha expressed in MCF7 cells assessed as ERE-driven transactivation at 2.5 uM by luciferase reporter assay relative to DMSO; format: functional, cell-based
In short: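 MCF-7 cells in phenol red-free DMEM with 10% charcoal-stripped FBS, plated in triplicate, transfected 24 h later with pCMV-hERa, 3x-ERE-TATA-Luc and pCMV-b. Test compound (2.5 µM) or DMSO added after transfection; lysed after 24 h. Luciferase normalized to b-galactosidase; reported as ratio of compound RLA to DMSO RLA, mean of three determinations.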

MCF7 [6] = test: Cell viability of estrogen receptor positive MCF7 cells at 5 uM after 48 hrs by MTT assay relative to DMSO; format: functional, Homo sapiens; in short: as §1
MDA-MB-231 = test: Cell viability of estrogen receptor negative MDA-MB-231 cells at 5 uM after 48 hrs by MTT assay relative to DMSO; format: functional; in short: as §1

## CCCCNC(=O)CCCCCCCCCCOC[C@@H]1Cc2ccccc2CN1C(=O)c1ccc(F)cc1
[1]
  relative binding affinity (RBA): 0.264
MCF7 [2]
  Activity: inactive

## CCCCNC(=O)CCCCCCCCCCOC[C@@H]1Cc2ccccc2CN1C(=O)c1cccc(Cl)c1
[1]
  relative binding affinity (RBA): 0.156
MCF7 [2]
  Activity: inactive
[3]
  Activity: Active
[4]
  Activity: 54%

## CCCCNC(=O)CCCCCCCCCCOC[C@@H]1Cc2ccccc2CN1C(=O)Cc1cccc(F)c1
[1]
  relative binding affinity (RBA): 0.267
[5]
  Activity: Active
MCF7 [2]
  Activity: inactive

## CCCCNC(=O)CCCCCCCCCCOC[C@@H]1Cc2ccccc2CN1C(=O)c1ccc(C)cc1
[1]
  relative binding affinity (RBA): 0.132
[5]
  Activity: Active
MCF7 [2]
  Activity: inactive

## C[C@]12CC[C@@H]3c4ccc(O)cc4C[C@@H](CCCCCCCCC[S+]([O-])CCCC(F)(F)C(F)(F)F)[C@H]3[C@@H]1CC[C@@H]2O (stereo not given in full)
[4]
  Activity: 48%

## CCCCCCCCNC(=O)CCCCCCCCCCOC[C@@H]1Cc2ccccc2CN1C(=O)c1cccc(F)c1
[1]
  relative binding affinity (RBA): 0.177
MCF7 [2]
  Activity: inactive

## CCCCNC(=O)CCCCCCCCCCOC[C@@H]1Cc2ccccc2CN1C(=O)c1ccc(O)cc1
[1]
  relative binding affinity (RBA): 1.79
MCF7 [2]
  Activity: inactive

## CCCCNC(=O)CCCCCCCCCCOC[C@@H]1Cc2ccccc2CN1C(=O)c1cccc(O)c1
[1]
  relative binding affinity (RBA): 5
MCF7 [2]
  Activity: inactive
MCF7 [6]
  Activity: 0.48
MDA-MB-231; Homo sapiens
  Activity: inactive

## CCCCNC(=O)CCCCCCCCCCOC[C@@H]1Cc2ccccc2CN1C(=O)c1cccc(OC)c1
[1]
  relative binding affinity (RBA): 0.192
MCF7 [2]
  Activity: inactive

## CC/C(=C(\c1ccccc1)c1ccc(OCCN(C)C)cc1)c1ccccc1 [TAMOXIFEN]
MCF7 [2]
  Activity: inactive
MCF7 [6]
  Activity: 0.43
MDA-MB-231
  Activity: 0.65

## CCCCNC(=O)CCCCCCCCCCOC[C@@H]1Cc2ccccc2CN1C(=O)c1ccc(OC)cc1
[1]
  relative binding affinity (RBA): 0.14
MCF7 [2]
  Activity: inactive

## CCCCNC(=O)CCCCCCCCCCOC[C@@H]1Cc2ccccc2CN1C(=O)c1ccccc1F
[1]
  relative binding affinity (RBA): 0.225
MCF7 [2]
  Activity: inactive

## CCCCNC(=O)CCCCCCCCCCOC[C@@H]1Cc2ccccc2CN1C(=O)c1cccc(F)c1
[1]
  relative binding affinity (RBA): 0.287
MCF7 [2]
  Activity: inactive

## CCCCNC(=O)CCCCCCCCCCOC[C@@H]1Cc2ccccc2CN1C(=O)c1cccc(C)c1
[1]
  relative binding affinity (RBA): 0.156
[5]
  Activity: Active
MCF7 [2]
  Activity: inactive
